# Bioassay records deposited in PubChem BioAssay by several laboratories.
# HTR5A inv ag = HTR5A inverse agonists in luminescence cell assay, primary screen, counter-screen for OPRM1-OPRD1 heterodimer inverse agonist project, full-deck HTS | HTR5A cell line, inverse agonism | 340,000 tested, 0.083% active | 5-hydroxytryptamine receptor 5A (Homo sapiens), P47898 | AID 504634, 2011 | inhibition, % at 9.3 µM; in the data active = inhibition mostly above about 23%, no sharp cut-off; inactive = mostly below about 18%;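 note: 0% = cells with DMSO and 100% = no-cell wells with DMSO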
# MOR-DOR ag = agonists of OPRM1-OPRD1 heterodimerization, primary screen, cell-based, luminescence; Mu-type opioid receptor (Homo sapiens) + Delta-type opioid receptor (Homo sapiens), …; cells; activation, % at 9.3 µM; 340,000 tested, 0.3% active; AID 504326, 2011; in the data active = activation above about 18%;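 note: 0% = vehicle-treated cells and 100% = reference agonist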
# Arrestin-AP2 inh = inhibitors of beta-arrestin/AP2 binding, primary screen, biochemical, GPCR trafficking, flow cytometry; inhibition, % at 10 µM; beta-arrestin 1 C-terminal peptide binding to AP2 beta2-adaptin appendage (human); FITC-arrestin peptide / GST-AP2 beads; AP2 beta2 appendage carries R879A mutation; 340,000 tested, 0.31% active;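 active = inhibition above a set limit, near 3 SD of compounds lacking own fluorescence, cut at about 54% in these data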;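 note: plate controls were DMSO wells for no effect and 5 µM unlabelled arrestin peptide for full effect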
#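 Measured by: flow cytometry, FL1 (488/535 nm); Material: AP2 appendage R879A on GSH beads; Evaluation: percent response; Timing: pre-incubation 12 min, peptide binding 1 h, room temperature; Also added: 50 nM FITC-arrestin peptide; Medium: PBS with 0.05% Tween 20 and 0.1% BSA.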
# DAGLB inh = DAGLB lipase inhibitors, primary screen, biochemical, fluorescence, HTS; inhibition, % at 5.17 µM; AID 504411, 2011; 340,000 tested, 0.059% active; HEK293T DAGLB membrane lysate, EnzChek fluorogenic substrate; in the data active = inhibition above about 34%;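 note: 0% = enzyme with vehicle and 100% = wells lacking enzyme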
# MOR-DOR inv ag = inverse agonists of MOR-DOR heterodimerization, primary screen, cell-based, luminescence; Mu-type opioid receptor (Homo sapiens) + Delta-type opioid receptor (Homo sapiens), …; cell-based MOR-DOR heterodimer luminescence, inverse agonism; inhibition, % at 9.3 µM; 340,000 tested, 0.21% active; AID 504357, 2011; in the data active = inhibition above about 22%, passing the limit was not always enough;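 note: 0% = cells with DMSO and 100% = wells without cells with DMSO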
# HTR5A ag = HTR5A agonists in luminescence cell assay, primary screen, counter-screen for OPRM1-OPRD1 heterodimer agonist project, full-deck HTS; cell-based; activation, % at 9.3 µM; 340,000 tested, 0.61% active; in the data active = activation mostly above about 9.5%, no sharp cut-off; inactive = mostly below about 7.6%;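 note: 0% = cells with vehicle only and 100% = reference agonist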
# Arr-AP2 CP1 = inhibitors of arrestin peptide binding to AP2, confirmation, biochemical, cherry pick 1, flow cytometry beads; shares compounds with Arrestin-AP2 inh; GST-AP2 beads, FITC arrestin peptide binding; GST-fused beta2-adaptin appendage, R879A mutant; inhibition, % at 10 µM; 1,300 tested, 2% active; AID 504908, 2011;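 active = inhibition above a set limit, roughly 3 SD of non-fluorescent compound noise, cut at about 38% in these data; inactive = inhibition at or below that limit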;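 note: loss of bead fluorescence from 50 nM FITC arrestin peptide bound to appendage; 0% = negative control wells and 100% = excess unlabelled arrestin peptide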
# Target sequence (P63010 whole entry, looked up, the tested form may be a part, one chain of several): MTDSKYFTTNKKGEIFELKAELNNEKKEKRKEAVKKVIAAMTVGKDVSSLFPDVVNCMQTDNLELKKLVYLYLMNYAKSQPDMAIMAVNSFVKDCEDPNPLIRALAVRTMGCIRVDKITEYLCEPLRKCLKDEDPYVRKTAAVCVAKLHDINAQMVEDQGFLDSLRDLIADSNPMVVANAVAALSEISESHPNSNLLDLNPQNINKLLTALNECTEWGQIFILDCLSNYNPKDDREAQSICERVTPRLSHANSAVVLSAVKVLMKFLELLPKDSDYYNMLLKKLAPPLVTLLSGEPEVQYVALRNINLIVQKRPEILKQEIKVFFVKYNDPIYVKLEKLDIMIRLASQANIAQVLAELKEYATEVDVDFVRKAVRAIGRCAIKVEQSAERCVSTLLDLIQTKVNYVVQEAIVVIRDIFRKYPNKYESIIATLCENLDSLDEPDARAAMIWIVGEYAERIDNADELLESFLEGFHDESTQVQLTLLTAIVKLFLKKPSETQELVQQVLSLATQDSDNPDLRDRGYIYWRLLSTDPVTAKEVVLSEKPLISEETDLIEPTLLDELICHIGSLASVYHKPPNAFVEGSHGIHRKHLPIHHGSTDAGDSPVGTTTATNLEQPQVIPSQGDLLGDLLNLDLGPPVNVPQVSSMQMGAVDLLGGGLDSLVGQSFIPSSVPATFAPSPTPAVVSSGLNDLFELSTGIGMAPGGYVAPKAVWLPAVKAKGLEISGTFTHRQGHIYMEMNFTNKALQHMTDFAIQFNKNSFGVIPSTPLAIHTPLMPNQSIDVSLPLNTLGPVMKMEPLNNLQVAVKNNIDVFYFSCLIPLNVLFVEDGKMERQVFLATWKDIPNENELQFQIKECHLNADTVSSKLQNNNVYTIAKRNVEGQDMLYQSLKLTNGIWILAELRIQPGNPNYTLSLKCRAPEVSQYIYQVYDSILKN
# GST-FITC bead = GST-fluorescein capture on glutathione beads, confirmation, artefact control for arrestin-AP2 inhibitor project, biochemical, cherry pick 1, flow cytometry. inhibition, % at 10 µM. GST-fluorescein binding to GSH beads, fluorescence, counter-screen. shares compounds with Arrestin-AP2 inh. 1,300 tested, 2% active;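 active = inhibition above 50%, about 3 SD of the inhibition seen with non-fluorescent compounds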;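 note: fluorescein maleimide labelled GST captured on 4 micron glutathione beads; higher means more loss of bead fluorescence from quenching or blocked binding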
# Numbers without * were called inactive; . = no result given. An excerpt weighted towards active compounds, which were near 1.4% of everything screened.
SMILES,HTR5A inv ag,MOR-DOR ag,Arrestin-AP2 inh,DAGLB inh,MOR-DOR inv ag,HTR5A ag,Arr-AP2 CP1,GST-FITC bead
CCN1CCN(S(=O)(=O)c2ccc(OC)c(NC(=O)c3ccccc3)c2)CC1,10.9,0.7,3.0,0.3,-3.8,2.4,4.3,-2.1
CCCCNC(=S)NNC(=O)c1cc(C2CC2)nc2ccccc12,-3.5,-2.2,-10.8,3.1,11.6,1.0,.,.
Cc1ccc2[nH]c3c(N4CCN(Cc5ccccc5)CC4)ncnc3c2c1,-26.5,1.4,16.1,2.7,-7.2,-4.7,.,.
CC(=O)c1ccc(-n2ccc(=O)cc2)cc1,-0.8,-2.2,60.2*,1.0,11.2,0.2,-4.7,-3.7
Cc1ccc(-c2nc3ccccc3s2)cc1NC(=O)c1ccc2c(c1)OCO2,-7.2,-0.9,58.2*,-4.7,5.1,-1.1,-18.4,-10.8
CC(C)(C)NC(=O)C1Cc2ccccc2CN1C(=O)Nc1ccccc1Cl (stereo unspecified),9.9,-1.5,82.8*,0.2,8.7,0.1,3.1,-0.1
COc1ccc(S(=O)(=O)N2CCOCC2)cc1NC(=O)c1cc(=O)[nH]c2ccccc12,18.9,-0.6,-2.5,0.7,2.2,-2.2,-15.1,-2.3
CCc1ccccc1NC(=O)CNC(=O)c1cn(Cc2ccccc2)nc1-c1cccnc1,-6.6,-1.4,64.4*,-5.1,5.5,2.6,-4.1,3.0
Cc1cn([C@H]2C[C@H](O)[C@@H](CNC(=O)[C@@H]3CCCN3Cc3ccccc3)O2)c(=O)[nH]c1=O,.,.,.,0.6,.,.,.,.
Cc1ccc([C@H]2C[C@@H](n3cc(COC(=O)c4ccccc4)nn3)[C@H](O)CN2C(=O)C2CCCCC2)cc1,.,.,.,-3.3,.,.,.,.
O=C(CCN1C(=O)/C(=C/c2ccccc2)SC1=S)NNC(=O)c1cccnc1,-1.3,-1.0,106.4*,1.5,5.0,0.8,9.9,0.7
Cc1ccc2nc3c(c(C(=O)OCC(=O)NC4CCS(=O)(=O)C4)c2c1)CCCC3 (stereo unspecified),-15.5,-0.8,57.0*,1.6,4.5,5.6,1.7,-3.4
Cc1[nH]c2ccccc2c1C(=O)C(=O)NCc1nnnn1-c1ccc(F)c(F)c1,.,.,.,-3.2,.,.,.,.
O=C(CS(=O)(=O)c1ccccc1)Nc1ccc(N2CCOCC2)cc1,19.9,-1.7,60.1*,-0.8,7.7,-7.2,-5.7,-3.0
COc1ccc(CNC(=O)c2cc3c(s2)CS(=O)C3)cc1 (stereo unspecified),14.9,0.4,10.5,0.9,-2.1,-5.1,.,.
Cn1nc(C(=O)NC2CCCC2)c2ccccc2c1=O,-2.3,-1.5,69.4*,1.2,6.0,0.8,4.1,0.0
Cc1cc(NC(=O)COC(=O)CCS(=O)(=O)c2cc(Cl)ccc2Cl)no1,-0.1,-2.2,57.5*,-1.1,12.1,0.0,-10.6,11.1
O=[N+]([O-])c1ccccc1Nc1cccc(F)c1,2.2,4.3,-10.2,8.1,-20.7,-0.6,.,.
COc1ccc(C(=O)NC2=NCCS2)cc1S(=O)(=O)N1CCOCC1,.,.,.,-3.1,.,.,.,.
CCCN(CCC)C(=O)CSc1nc2n[nH]c(C)c2c(=N)n1-c1ccc(OCC)cc1,-9.5,-0.2,7.7,-1.8,1.2,3.2,.,.
CC1(C)C(c2cccs2)=NC(c2ccccc2)N1O (stereo unspecified),-14.3,-2.8,1.7,-4.5,14.5,4.7,.,.
CCC(C(=O)Nc1ccc2c(c1)OCCO2)n1c(=O)[nH]c2ccccc2c1=O (stereo unspecified),-2.8,-0.1,21.2,6.4,0.2,1.8,-2.9,-2.4
